# Laboratory results taken from paper PMC9652259 (Clinical Pharmacokinetics, 2022).
# Experiments:
# Esomeprazole = assay type: in vivo, human; details: for AUC(0-inf) / Cmax: human, plasma, oral, Geometric LS mean, ANOVA
# Method in brief: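 Healthy adults (18–60 y, BMI 18–30 kg/m2) in an open-label randomized two-period crossover with a 10-day washout. Single 600 mg oral dose (3 × 200 mg capsules) alone or with esomeprazole 40 mg, fasted at least 8–10 h plus 4 h post-dose. Plasma was assayed by LC-MS/MS (30–3750 ng/mL). ANOVA on ln Cmax/AUC∞ gave 90% CIs of geometric LS mean ratios.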
# Itraconazole = assay type: in vivo, human
# Method in brief: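 Healthy adults (18–60 y) in a two-treatment crossover with a 10-day washout. Single 600 mg oral dose given alone or with itraconazole 200 mg oral solution, with overnight fast (at least 8–10 h) and 4 h post-dose fast. Sampling extended to 312 h. Plasma was quantified by validated LC-MS/MS. ANOVA of log-transformed Cmax and AUC∞ gave two-sided 90% CIs of geometric LS mean ratios.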
# Rifampin = assay type: in vivo, human
# Method in brief: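 Crossover in healthy adults (18–60 y, BMI 18–30 kg/m2) with a 10-day washout. Single oral 600 mg dose given alone or with rifampin 600 mg (2 × 300 mg capsules), taken with 240 mL water after at least 8–10 h fasting and 4 h further fasting. Plasma was measured by LC-MS/MS (30–3750 ng/mL). ANOVA (treatment, period, sequence, subject within sequence) on log Cmax/AUC∞ gave 90% CIs.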
# Probenecid = assay type: in vivo, human
# Method in brief: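 Two-treatment crossover in healthy subjects (18–60 y, BMI 18–32 kg/m2) with a 17-day washout. A 600 mg oral capsule dose was given alone or with probenecid 500 mg tablet, after fasting at least 8–10 h and for 4 h post-dose. Plasma was collected through 312 h and measured by LC-MS/MS. Ratios came from ANOVA of ln-transformed Cmax and AUC∞ with 90% CIs.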
# [1] = Four phase I DDI studies overall; assay type: in vivo, human
# Method in brief: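 Across four crossover studies, healthy subjects received a single 600 mg oral dose fasted. Tmax came from plasma LC-MS/MS profiles, with BLQ values set to zero or missing by position. Safety covered adverse events, physical examination, vital signs, 12-lead ECG and laboratory tests. The investigator graded severity and causality. Analysis was descriptive over all subjects dosed at least once.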
# CYP3A4 = CYP3A4 (Homo sapiens, UniProt P08684); test: In vitro mechanism-based inactivation of CYP3A4; assay type: biochemical
# Solubility versus pH = assay type: physicochemical; details: dependence on pH
# OAT1 = target: T1, OAT1 (Homo sapiens, UniProt Q4U2R8); test: In vitro OAT1 substrate assessment; assay type: in vitro ADME; details: in vitro data
# T1 sequence (Q4U2R8 1-563): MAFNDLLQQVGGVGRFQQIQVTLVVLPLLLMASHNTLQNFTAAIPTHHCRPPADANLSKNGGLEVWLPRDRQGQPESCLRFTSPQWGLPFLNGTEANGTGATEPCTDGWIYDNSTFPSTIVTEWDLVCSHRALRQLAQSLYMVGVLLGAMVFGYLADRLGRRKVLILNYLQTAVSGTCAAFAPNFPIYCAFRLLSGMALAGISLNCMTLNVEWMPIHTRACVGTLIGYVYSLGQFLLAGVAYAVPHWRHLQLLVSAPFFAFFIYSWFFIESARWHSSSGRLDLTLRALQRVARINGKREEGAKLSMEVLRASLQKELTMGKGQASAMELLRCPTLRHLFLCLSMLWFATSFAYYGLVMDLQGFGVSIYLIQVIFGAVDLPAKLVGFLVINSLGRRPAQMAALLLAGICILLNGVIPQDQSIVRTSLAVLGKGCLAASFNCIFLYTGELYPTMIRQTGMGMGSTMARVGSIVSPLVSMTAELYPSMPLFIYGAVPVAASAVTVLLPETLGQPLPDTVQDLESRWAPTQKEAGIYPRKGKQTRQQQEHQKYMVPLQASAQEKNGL
# [2] = target: cytochrome P450 (CYP) 3A4 (Homo sapiens, UniProt P08684); test: In vitro metabolism: enzyme responsible; assay type: in vitro ADME; details: in vitro studies
# UGT1A4 = target: T2, UGT1A4 (Homo sapiens, UniProt P22310); test: UGT substrate / metabolite formation; assay type: in vitro ADME; details: generates ZAAD-1006a
# T2 sequence (P22310 29-534): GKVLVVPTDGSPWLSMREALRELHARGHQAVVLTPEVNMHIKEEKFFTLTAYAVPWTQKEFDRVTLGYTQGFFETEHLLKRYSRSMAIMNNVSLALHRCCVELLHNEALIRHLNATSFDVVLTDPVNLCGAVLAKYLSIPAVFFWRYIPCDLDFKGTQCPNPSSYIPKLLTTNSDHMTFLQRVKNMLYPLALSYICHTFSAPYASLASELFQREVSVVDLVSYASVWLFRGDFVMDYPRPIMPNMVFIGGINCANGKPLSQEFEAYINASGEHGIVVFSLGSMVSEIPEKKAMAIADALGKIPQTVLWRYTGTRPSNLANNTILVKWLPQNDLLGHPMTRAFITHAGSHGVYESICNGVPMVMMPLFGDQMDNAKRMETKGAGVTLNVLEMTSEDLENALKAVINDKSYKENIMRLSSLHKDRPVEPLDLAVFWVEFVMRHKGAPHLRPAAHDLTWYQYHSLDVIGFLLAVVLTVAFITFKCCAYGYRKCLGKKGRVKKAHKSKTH
# [3] = co-administration with probenecid, healthy subjects ref 12; cited from earlier work
# [4] = co-administered with esomeprazole vs alone
# [5] = pexidartinib + esomeprazole vs pexidartinib alone
# [6] = co-administered with itraconazole vs alone
# [7] = pexidartinib + itraconazole vs pexidartinib alone
# [8] = co-administered with rifampin vs alone
# [9] = pexidartinib + rifampin vs pexidartinib alone
# [10] = pexidartinib + probenecid vs pexidartinib alone
# Sequence of CYP3A4 (P08684 whole entry): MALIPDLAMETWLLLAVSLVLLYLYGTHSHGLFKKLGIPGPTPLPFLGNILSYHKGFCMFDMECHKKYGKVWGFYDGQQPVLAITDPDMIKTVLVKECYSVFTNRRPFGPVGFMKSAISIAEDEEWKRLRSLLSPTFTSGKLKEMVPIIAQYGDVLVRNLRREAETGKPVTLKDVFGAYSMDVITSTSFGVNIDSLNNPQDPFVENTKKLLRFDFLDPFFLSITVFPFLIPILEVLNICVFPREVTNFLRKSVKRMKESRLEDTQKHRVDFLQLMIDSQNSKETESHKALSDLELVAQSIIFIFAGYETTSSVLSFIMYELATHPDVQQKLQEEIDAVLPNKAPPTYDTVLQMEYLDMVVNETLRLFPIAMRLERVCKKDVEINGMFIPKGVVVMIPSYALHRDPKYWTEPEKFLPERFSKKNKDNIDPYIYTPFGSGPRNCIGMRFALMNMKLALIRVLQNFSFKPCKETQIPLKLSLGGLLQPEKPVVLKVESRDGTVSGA
# Sequence of cytochrome P450 (CYP) 3A4 (P08684 whole entry): as above
compound,measurement,setting,value
FC(F)(F)c1ccc(CNc2ccc(Cc3c[nH]c4ncc(Cl)cc34)cn2)cn1 [Pexidartinib],decrease in AUC∞,Esomeprazole; [4],~47%
same,decrease in Cmax,Esomeprazole; [4],approximately 55%
same,AUC(0-inf),"Esomeprazole; 600 mg, pexidartinib alone",104000 ng·h/mL
same,Cmax,"Esomeprazole; 600 mg, pexidartinib alone",6430 ng/mL
same,AUC(0-inf),Esomeprazole; pexidartinib + esomeprazole,55400 ng·h/mL
same,Cmax,Esomeprazole; pexidartinib + esomeprazole,2920 ng/mL
same,"AUC∞, Geometric LS mean ratio (90% CI)",Esomeprazole; [5],53.1 (47.4–59.3) %
same,"Cmax, Geometric LS mean ratio (90% CI)",Esomeprazole; [5],45.4 (36.8–55.9) %
same,subjects who experienced a TEAE,Itraconazole; N = 16,nine
same,increase in AUC∞,Itraconazole; [6],~73%
same,increase in Cmax,Itraconazole; [6],approximately 48%
same,"AUC∞, Geometric LS mean ratio (90% CI)",Itraconazole; [7],173.0 (160.7–186.3) %
same,"Cmax, Geometric LS mean ratio (90% CI)",Itraconazole; [7],148.3 (127.8–172.0) %
same,subjects with TEAE assessed as related to the study drug,Itraconazole; pexidartinib or itraconazole,seven
same,decrease in AUC∞,Rifampin; [8],~63%
same,decrease in Cmax,Rifampin; [8],approximately 33%
same,subjects who experienced a TEAE,Rifampin; grade 1 diarrhea,single
same,"AUC∞, Geometric LS mean ratio (90% CI)",Rifampin; [9],37.0 (30.6–44.8) %
same,"Cmax, Geometric LS mean ratio (90% CI)",Rifampin; [9],67.1 (53.1–84.8) %
same,subjects who experienced a TEAE,Probenecid; N = 16,Eight
same,effect on Cmax,Probenecid; co-administered with probenecid vs alone,unchanged
same,subjects with TEAE considered study drug related,Probenecid; in vivo,four
same,"AUC∞, Geometric LS mean ratio (90% CI)",Probenecid; [10],159.8 (143.4–178.0) %
same,"Cmax, Geometric LS mean ratio (90% CI)",Probenecid; [10],105.8 (92.4–121.0) %
same,severity of treatment-emergent adverse events (TEAEs),[1]; all four studies,grade 1 or 2
same,Tmax,"[1]; human, plasma, oral",2 to 3 h
same,KI (inactivation),CYP3A4,4.01 µM
same,kinact,CYP3A4,0.000377 s⁻¹
same,solubility,Solubility versus pH,decreases as pH increases
same,substrate for OAT1,OAT1,not a substrate for OAT1
same,enzyme responsible for metabolism,[2],cytochrome P450 (CYP) 3A4 as the main enzyme
same,UGT1A4 substrate,UGT1A4,substrate of the UGT1A4 enzyme
CCCc1nc(C(C)(C)O)c(C(=O)O)n1Cc1ccc(-c2ccccc2-c2nnn[nH]2)cc1 [olmesartan],increase in AUC,[3],approximately 50%
